{"source": "ChEMBL document CHEMBL1134337", "about": "“Behavioral approach to nondyskinetic dopamine antagonists: identification of seroquel” (J Med Chem, 2001)", "data": [{"tested_on": "Mus musculus", "assay": "Antagonism of apomorphine induced climbing was determined in female swiss -Webster mice after (ip) administration of 80 mg/kg", "format": "functional", "settings": "not given", "procedure,_shortened": "(§1)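 Female Swiss-Webster mice (about 20 g) were fasted about 24 h, then given test compound or vehicle ip or po (N = 20 per group). Vehicle was 0.5% w/w hydroxypropylmethylcellulose with 0.1% w/w Tween 80 in water. After 30 min, mice received apomorphine HCl 1.25 mg/kg sc. At 13 min, each mouse was watched for 1 min; score was mean of highest and lowest rung of 27. Groups were compared with vehicle by Student's t-test.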", "values": [{"smiles": "COC[C@H](CN1CCN(C2=Nc3ccccc3Sc3ccccc32)CC1)OC", "Activity": 1}, {"smiles": "CN1CCN(C2=Nc3cc(Cl)ccc3Oc3ccccc32)CC1", "note": "[ISOLOXAPINE]", "Activity": 14}, {"smiles": "COCC(COC)N1CCN(C2=Nc3ccccc3Sc3ccccc32)CC1", "Activity": 19}, {"smiles": "OCCOCCN1CCN(C2=Nc3ccccc3Cc3sccc32)CC1", "Activity": 7}, {"smiles": "COCC(CO)N1CCN(C2=Nc3ccccc3Sc3ccccc32)CC1", "note": "(stereo not given)", "Activity": 21}, {"smiles": "CN1CCN(C2=Nc3cc(Cl)ccc3Cc3ccccc32)CC1", "Activity": 25}, {"smiles": "O=S1(=O)c2ccccc2N=C(N2CCN(CCOCCO)CC2)c2ccccc21", "Activity": 23}, {"smiles": "CN1CCN(C2=Nc3cc(Cl)ccc3Sc3ccccc32)CC1", "note": "[ISOCLOTHIAPINE]", "Activity": 18}, {"smiles": "OCC1COCC(CN2CCN(C3=Nc4ccccc4Sc4ccccc43)CC2)O1", "note": "(stereo not given)", "Activity": 0}, {"smiles": "[O-][S+]1c2ccccc2N=C(N2CCN(CCOCCO)CC2)c2ccccc21", "note": "(stereo not given) [SULFOXIDE METABOLITE]", "Activity": 23}]}, {"tested_on": "Mus musculus", "assay": "Antagonism of apomorphine induced climbing was determined in female swiss -Webster mice after (ip) administration of 20 mg/kg", "format": "functional", "settings": "not given", "procedure,_shortened": "as §1", "values": [{"smiles": "CN1CCN(C2=Nc3ccc(O)cc3Sc3ccccc32)CC1", "Activity": 1}, {"smiles": "c1ccc2c(c1)N=C(N1CCN(CC3COCCO3)CC1)c1ccccc1S2", "note": "(stereo not given)", "Activity": 0}, {"smiles": "OCC1COCC(CN2CCN(C3=Nc4ccccc4Sc4ccccc43)CC2)O1", "note": "(stereo not given)", "Activity": 18}]}, {"tested_on": "Mus musculus", "assay": "Antagonism of apomorphine induced swimming was determined in female swiss -Wbster mice after (po) administration of 20 mg/kg", "format": "functional", "settings": "not given", "values": [{"smiles": "CN1CCN(C2=Nc3ccc(O)cc3Sc3ccccc32)CC1", "Activity": 32}]}, {"target": "D(2) dopamine receptor (Rattus norvegicus) (UniProt P61169)", "sequence (P61169 whole entry)": "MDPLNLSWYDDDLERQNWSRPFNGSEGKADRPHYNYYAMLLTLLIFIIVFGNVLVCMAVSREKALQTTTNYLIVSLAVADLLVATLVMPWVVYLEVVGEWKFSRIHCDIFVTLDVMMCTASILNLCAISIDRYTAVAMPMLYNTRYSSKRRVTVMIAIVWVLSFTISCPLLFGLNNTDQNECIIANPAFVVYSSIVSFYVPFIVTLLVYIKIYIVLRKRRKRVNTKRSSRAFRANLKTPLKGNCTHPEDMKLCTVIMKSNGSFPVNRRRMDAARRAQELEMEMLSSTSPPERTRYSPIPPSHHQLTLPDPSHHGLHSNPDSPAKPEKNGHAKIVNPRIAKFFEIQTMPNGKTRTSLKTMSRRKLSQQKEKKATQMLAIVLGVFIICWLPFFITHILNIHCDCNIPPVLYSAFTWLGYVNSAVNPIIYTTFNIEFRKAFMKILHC", "assay": "Binding affinity at dopamine receptor D2 from rat by spiropiperidone displacement.", "settings": "not given", "procedure,_shortened": "(§2)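 D2 receptor binding was read as % displacement of spiropiperidone, with test compound at 1000 nM unless stated otherwise. IC50 values used at least five concentrations per compound in triplicate. Each value is the mean of two replicate experiments differing by 5% or less.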", "units": {"% displacement of spiropiperidone": "%"}, "values": [{"smiles": "COC[C@H](CN1CCN(C2=Nc3ccccc3Sc3ccccc32)CC1)OC", "% displacement of spiropiperidone": 10}, {"smiles": "CN1CCN(C2=Nc3cc(Cl)ccc3Oc3ccccc32)CC1", "note": "[ISOLOXAPINE]", "% displacement of spiropiperidone": 48}, {"smiles": "CN1CCN(C2=Nc3cc(Cl)ccc3Cc3ccccc32)CC1", "% displacement of spiropiperidone": 40}, {"smiles": "c1ccc2c(c1)N=C(N1CCN(CC3COCCO3)CC1)c1ccccc1S2", "note": "(stereo not given)", "% displacement of spiropiperidone": 50}, {"smiles": "CN1CCN(C2=Nc3cc(Cl)ccc3Sc3ccccc32)CC1", "note": "[ISOCLOTHIAPINE]", "% displacement of spiropiperidone": 46}, {"smiles": "OCC1COCC(CN2CCN(C3=Nc4ccccc4Sc4ccccc43)CC2)O1", "note": "(stereo not given)", "% displacement of spiropiperidone": 4}]}, {"tested_on": "Mus musculus", "assay": "Antagonism of apomorphine induced climbing was determined in female swiss -Webster mice after (ip) administration of 2.5 mg/kg", "format": "functional", "settings": "not given", "procedure,_shortened": "as §1", "values": [{"smiles": "CN1CCN(C2=Nc3ccc(O)cc3Sc3ccccc32)CC1", "Activity": 18}, {"smiles": "c1ccc2c(c1)N=C(N1CCN(CC3COCCO3)CC1)c1ccccc1S2", "note": "(stereo not given)", "Activity": 14}]}, {"tested_on": "not listed separately", "assay": "Number of animals showing dyskinesias was determined in haloperidol sensitized 3 cebus monkeys after (po) administration of 80 mg/kg", "format": "functional", "settings": "dose 10 mg/kg; in the assay text read “10 mg/kg” for “80 mg/kg”", "procedure,_shortened": "(§3)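 Adult female and male Cebus monkeys sensitized with oral haloperidol 1 mg/kg once per week until dyskinetic reactions occurred. Test drug given orally (2 mL/kg) in 0.5% w/w hydroxypropylmethylcellulose with 0.1% w/w Tween 80 in distilled water, at least 2 weeks between treatments. Two observers watched continuously for 6-7 h, recording reaction type and severity every 30 min. Score is monkeys with dyskinesias/monkeys tested.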", "values": [{"smiles": "CN1CCN(C2=Nc3ccc(O)cc3Sc3ccccc32)CC1", "No of monkeys": 3}]}, {"tested_on": "Mus musculus", "assay": "Antagonism of apomorphine induced swimming was determined in female swiss -Wbster mice after (po) administration of 2.5 mg/kg", "format": "functional", "settings": "not given", "values": [{"smiles": "CN1CCN(C2=Nc3ccc(O)cc3Sc3ccccc32)CC1", "Activity": 3}]}, {"target": "D(2) dopamine receptor (Rattus norvegicus) (UniProt P61169)", "assay": "Inhibitory activity for the displacement of spiropiperidone (1000 nM) from dopamine D2 receptor of rat", "settings": "not given", "procedure,_shortened": "as §2", "units": {"inhibition": "%"}, "values": [{"smiles": "COCC(COC)N1CCN(C2=Nc3ccccc3Sc3ccccc32)CC1", "inhibition": 4}]}, {"tested_on": "not listed separately", "assay": "Number of animals showing dyskinesias was determined in haloperidol sensitized 4 cebus monkeys after (po) administration of 40 mg/kg", "format": "functional", "settings": "not given", "procedure,_shortened": "as §3", "values": [{"smiles": "OCC1COCC(CN2CCN(C3=Nc4ccccc4Sc4ccccc43)CC2)O1", "note": "(stereo not given)", "No of monkeys": 4}]}, {"tested_on": "Mus musculus", "assay": "Antagonism of apomorphine induced swimming was determined in female swiss -Webster mice after (ip) administration of 5 mg/kg", "format": "functional", "settings": "not given", "values": [{"smiles": "c1ccc2c(c1)N=C(N1CCN(CC3COCCO3)CC1)c1ccccc1S2", "note": "(stereo not given)", "Activity": 13}]}, {"tested_on": "not listed separately", "assay": "Number of animals showing dyskinesias was determined in haloperidol sensitized cebus monkey after (po) administration of 40 mg/kg", "format": "functional", "settings": "not given", "procedure,_shortened": "as §3", "values": [{"smiles": "c1ccc2c(c1)N=C(N1CCN(CC3COCCO3)CC1)c1ccccc1S2", "note": "(stereo not given)", "No of monkeys": 2}]}, {"tested_on": "Mus musculus", "assay": "Antagonism of apomorphine induced climbing was determined in female swiss -Webster mice after (ip) administration of 5 mg/kg", "format": "functional", "settings": "not given", "procedure,_shortened": "as §1", "values": [{"smiles": "CN1CCN(C2=Nc3ccc(O)cc3Sc3ccccc32)CC1", "Activity": 13}, {"smiles": "c1ccc2c(c1)N=C(N1CCN(CC3COCCO3)CC1)c1ccccc1S2", "note": "(stereo not given)", "Activity": 6}]}, {"tested_on": "Mus musculus", "assay": "Antagonism of apomorphine induced swimming was determined in female swiss -Wbster mice after (po) administration of 5 mg/kg", "format": "functional", "settings": "not given", "values": [{"smiles": "CN1CCN(C2=Nc3ccc(O)cc3Sc3ccccc32)CC1", "Activity": 10}]}, {"tested_on": "Mus musculus", "assay": "Antagonism of apomorphine induced swimming was determined in female swiss -Webster mice after (ip) administration of 20 mg/kg", "format": "functional", "settings": "not given", "values": [{"smiles": "c1ccc2c(c1)N=C(N1CCN(CC3COCCO3)CC1)c1ccccc1S2", "note": "(stereo not given)", "Activity": 20}, {"smiles": "OCC1COCC(CN2CCN(C3=Nc4ccccc4Sc4ccccc43)CC2)O1", "note": "(stereo not given)", "Activity": 0}]}, {"tested_on": "Mus musculus", "assay": "Antagonism of apomorphine induced climbing was determined in female swiss -Webster mice after (ip) administration of 40 mg/kg", "format": "functional", "settings": "not given", "procedure,_shortened": "as §1", "values": [{"smiles": "COC[C@H](CN1CCN(C2=Nc3ccccc3Sc3ccccc32)CC1)OC", "Activity": 19}, {"smiles": "CN1CCN(C2=Nc3cc(Cl)ccc3Oc3ccccc32)CC1", "note": "[ISOLOXAPINE]", "Activity": 20}, {"smiles": "OCCOCCN1CCN(C2=Nc3ccccc3Cc3sccc32)CC1", "Activity": 21}, {"smiles": "CN1CCN(C2=Nc3cc(Cl)ccc3Cc3ccccc32)CC1", "Activity": 24}, {"smiles": "c1ccc2c(c1)N=C(N1CCN(CC3COCCO3)CC1)c1ccccc1S2", "note": "(stereo not given)", "Activity": 2}, {"smiles": "OCC1COCC(CN2CCN(C3=Nc4ccccc4Sc4ccccc43)CC2)O1", "note": "(stereo not given)", "Activity": 7}]}, {"tested_on": "Mus musculus", "assay": "Antagonism of apomorphine induced swimming was determined in female swiss -Webster mice after (ip) administration of 2.5 mg/kg", "format": "functional", "settings": "not given", "values": [{"smiles": "c1ccc2c(c1)N=C(N1CCN(CC3COCCO3)CC1)c1ccccc1S2", "note": "(stereo not given)", "Activity": 8}]}, {"tested_on": "Mus musculus", "assay": "Antagonism of apomorphine induced climbing was determined in female swiss -Webster mice after (ip) administration of 10 mg/kg", "format": "functional", "settings": "not given", "procedure,_shortened": "as §1", "values": [{"smiles": "CN1CCN(C2=Nc3ccc(O)cc3Sc3ccccc32)CC1", "Activity": 1}, {"smiles": "c1ccc2c(c1)N=C(N1CCN(CC3COCCO3)CC1)c1ccccc1S2", "note": "(stereo not given)", "Activity": 1}]}, {"tested_on": "Mus musculus", "assay": "Antagonism of apomorphine induced swimming was determined in female swiss -Webster mice after (ip) administration of 10 mg/kg", "format": "functional", "settings": "not given", "values": [{"smiles": "c1ccc2c(c1)N=C(N1CCN(CC3COCCO3)CC1)c1ccccc1S2", "note": "(stereo not given)", "Activity": 20}]}, {"tested_on": "Mus musculus", "assay": "Antagonism of apomorphine induced swimming was determined in female swiss -Webster mice after (ip) administration of 80 mg/kg", "format": "functional", "settings": "not given", "values": [{"smiles": "COC[C@H](CN1CCN(C2=Nc3ccccc3Sc3ccccc32)CC1)OC", "Activity": 13}, {"smiles": "COCC(COC)N1CCN(C2=Nc3ccccc3Sc3ccccc32)CC1", "Activity": 0}, {"smiles": "COCC(CO)N1CCN(C2=Nc3ccccc3Sc3ccccc32)CC1", "note": "(stereo not given)", "Activity": 0}, {"smiles": "O=S1(=O)c2ccccc2N=C(N2CCN(CCOCCO)CC2)c2ccccc21", "Activity": 0}, {"smiles": "OCC1COCC(CN2CCN(C3=Nc4ccccc4Sc4ccccc43)CC2)O1", "note": "(stereo not given)", "Activity": 27}, {"smiles": "[O-][S+]1c2ccccc2N=C(N2CCN(CCOCCO)CC2)c2ccccc21", "note": "(stereo not given) [SULFOXIDE METABOLITE]", "Activity": 0}]}, {"tested_on": "Mus musculus", "assay": "Antagonism of apomorphine induced swimming was determined in female swiss -Wbster mice after (po) administration of 10 mg/kg", "format": "functional", "settings": "not given", "values": [{"smiles": "CN1CCN(C2=Nc3ccc(O)cc3Sc3ccccc32)CC1", "Activity": 34}]}, {"tested_on": "Mus musculus", "assay": "Antagonism of apomorphine induced swimming was determined in female swiss -Webster mice after (ip) administration of 40 mg/kg", "format": "functional", "settings": "not given", "values": [{"smiles": "COC[C@H](CN1CCN(C2=Nc3ccccc3Sc3ccccc32)CC1)OC", "Activity": 3}, {"smiles": "c1ccc2c(c1)N=C(N1CCN(CC3COCCO3)CC1)c1ccccc1S2", "note": "(stereo not given)", "Activity": 30}, {"smiles": "OCC1COCC(CN2CCN(C3=Nc4ccccc4Sc4ccccc43)CC2)O1", "note": "(stereo not given)", "Activity": 8}]}, {"target": "D(2) dopamine receptor (Rattus norvegicus, UniProt P61169)", "sequence (P61169 whole entry)": "as above", "assay": "Inhibition of spiropiperidone binding at dopamine receptor D2 of rat.", "settings": "not given", "units": {"IC50": "nM"}, "values": [{"smiles": "CN1CCN(C2=Nc3ccc(O)cc3Sc3ccccc32)CC1", "IC50": 49}, {"smiles": "COCC(CO)N1CCN(C2=Nc3ccccc3Sc3ccccc32)CC1", "note": "(stereo not given)", "IC50": 1640}]}]}
